ADAM10 inh: ADAM10 inhibition, QFRET primary screen | O14672 | recombinant ADAM10, EDANS/DABCYL FRET peptide cleavage, 3 h | inhibition, % at 7 µM | 0.62% of 370,000 active;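 active = inhibition above a per-campaign cutoff equal to the mean of compounds falling between control-based bounds plus 3 SD, cut at about 20% in these data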;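 also: 0% = DMSO wells while the 100% control is not disclosed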
SKN-1 inh: inhibitors of C. elegans SKN-1; C. elegans VP596 Pgst-4::GFP/RFP ratio, acrylamide-induced, 24 h; inhibition, % at 21.8 µM; 0.49% of 360,000 active; AID 624304;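 active = interference check ratio from 0.5 to 1.5 plus GFP to RFP signal ratio inhibition reaching or exceeding a fixed threshold, cut at about 30% in these data, passing the limit was not always enough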
NR3A LBD binder: modulates the human NR3A ligand-binding domain. NR3A LBD differential scanning fluorimetry, Tm shift; 0% = protein alone, 100% = glycine-bound protein. Tm shift relative to glycine control, % at 25 µM. 2.5% of 340,000 active;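 active = melting temperature shift of at least 10% of the positive control shift, at one fixed dose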
MPTP block: blocks calcium-induced mitochondrial swelling; isolated mouse mitochondria, Ca2+ swelling absorbance, 30 min; inhibition, % at 10 µM; 1.4% of 360,000 active; AID 602449;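 active = inhibition of 50% or more, scaled per plate between neutral and stimulator controls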;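 also: 0% = DMSO wells given calcium and 100% = 1 mM EGTA wells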
MT1-MMP act inh: inhibitors of human MT1-MMP activation | GFP/RFP ratio change, % at 20 µM | HT1080 RFP-PRO-GFP cells, GFP/RFP ratio fluorescence, overnight; percent of plate control window, DMSO zero | P50281 | AID 651647 | 0.061% of 360,000 active;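 active = GFP/RFP ratio change of at least 30% with cell ATP level not reduced by more than half and red fluorescence within 50% of control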
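Assay system: HT1080 RFP-PRO-GFP cells | Dosing: 20 µM single dose, 1% DMSO | Incubation: Cells overnight before dosing, compound overnight, 37 °C, 5% CO2 | Evaluation: GFP/RFP fluorescence ratio | Control set: DMSO-only wells and HT1080 RFP-L50D-GFP cell wells as references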
ADAM17 inh: ADAM17 inhibition, QFRET primary screen; P78536; 0.83% of 370,000 active; inhibition, % at 6.95 µM; recombinant ADAM17, EDANS/DABCYL FRET peptide cleavage; AID 720648;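 active = inhibition above the mean of compounds lying between control limits plus 3 SD, set per campaign, cut at about 8.5% in these data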;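 also: 0% = DMSO-only wells as the low control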
Target sequence (P78536 215-824 limits assumed): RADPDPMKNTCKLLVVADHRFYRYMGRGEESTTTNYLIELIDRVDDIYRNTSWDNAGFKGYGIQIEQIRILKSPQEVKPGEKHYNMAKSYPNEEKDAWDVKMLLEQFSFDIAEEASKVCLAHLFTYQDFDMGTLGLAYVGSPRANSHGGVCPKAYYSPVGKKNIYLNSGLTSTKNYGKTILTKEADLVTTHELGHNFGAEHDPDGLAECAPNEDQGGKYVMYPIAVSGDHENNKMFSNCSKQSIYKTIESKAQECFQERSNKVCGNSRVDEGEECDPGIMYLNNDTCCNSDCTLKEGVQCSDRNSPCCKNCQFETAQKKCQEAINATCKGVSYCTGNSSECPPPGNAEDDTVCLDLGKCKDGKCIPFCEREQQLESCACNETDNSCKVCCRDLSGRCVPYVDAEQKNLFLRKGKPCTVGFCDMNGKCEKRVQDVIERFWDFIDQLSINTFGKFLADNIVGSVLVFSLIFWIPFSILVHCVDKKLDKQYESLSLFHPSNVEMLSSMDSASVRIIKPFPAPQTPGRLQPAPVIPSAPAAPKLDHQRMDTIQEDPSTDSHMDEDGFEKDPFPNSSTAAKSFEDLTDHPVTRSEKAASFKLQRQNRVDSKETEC
An asterisk follows results filed as active; i = inactive; / = no result given. In the library only some 4.7% were active in any assay of this set; here they are far more common.

SMILES	ADAM10 inh	SKN-1 inh	NR3A LBD binder	MPTP block	MT1-MMP act inh	ADAM17 inh
Cc1cccc(Cc2cnc(NC(=O)c3ccc(C)o3)s2)c1	5	14	5	0	9	7
COc1ccccc1CN(Cc1cc2c(C)ccc(C)c2[nH]c1=O)Cc1nnnn1Cc1ccco1	-29	37*	4	-3	-14	-10
NC(CSC(c1ccccc1)(c1ccccc1)c1cccc2ccccc12)C(=O)O (centres undefined)	/	0	-20	0	3	/
CCCCC1Cc2[nH]c(=S)[nH]c(=O)c2C(c2ccc(C(C)C)cc2)O1 (centres undefined)	9	-8	/	-2	1	1
Cc1ccc(Cl)c(OCC(=O)NCC(c2cccs2)N2CCOCC2)c1 (centres undefined)	4	14	-2	1	-4	2
COc1ccc(NC(=O)c2ccc(NC(=O)c3cccs3)cc2)cc1	5	-5	26*	1	-5	-2
O=C(N=Nc1c(O)[nH]c2ccc(Br)cc12)c1cc(-c2cccc3ccccc23)n[nH]1	0	0	16*	0	6	-4
CCOc1ccc(-c2nnc(-c3cccs3)o2)cc1	-246	70*	2	-2	0	-66
Cc1c(C(=O)NCCn2ccc3ccccc32)cccc1[N+](=O)[O-]	-8	-4	-1	2	2	-1
CCCCS(=O)(=O)N1C2=NC(C(=O)OC)=C(C(=O)OC)[C@@H]3N(C)c4ccc(OC)cc4[C@]23C[C@H]1C(=O)OC	/	-15	1	0	2	/
CN1CCc2c(n(CC(O)CNCc3ccccc3)c3ccccc23)C1=O (centres undefined)	-94	6	-1	-1	-3	-28
O=C(Nc1cccnc1)c1ccc(F)cc1	-5	-26	2	1	1	-4
CCOC(=O)N1CCN(C(=O)CSc2nnc(-c3cc(OC)cc(OC)c3)o2)CC1	2	14	11*	-2	2	-1
CCOC(=O)NCc1ccc(CNC(=O)OCC)cc1	-1	21	-2	-3	0	-1
O=C(COC(=O)Cc1c[nH]c2ccccc12)Nc1ccc(Cl)cc1	-7	-12	/	0	7	1
CC1(C)Cc2c(sc(NC(=O)c3ccc(C(=O)c4ccccc4)cc3)c2C(N)=O)C(C)(C)N1	10	1	-8	1	1	2
COc1ccccc1Oc1cc(-n2nc(C)cc2C)ncn1	-4	19	10*	5	1	1
O=S(=O)(NCCc1csc(-c2cccnc2)n1)c1cccs1	-9	-6	13*	-2	-2	1
CCOC(=O)c1ccc(NC(=O)Oc2ccccc2)cc1	5	-31	34*	1	5	0
CCCNC(=O)COC(=O)C1CCN(S(=O)(=O)c2ccc3c(c2)OCCO3)CC1	-5	45*	0	-1	0	0
CC(C)C(=O)Nc1cccc(NC(=S)NC(=O)c2ccc3c(c2)OCO3)c1	11	-1	12*	1	/	-4
CC(=O)Nc1ccc(Nc2nc(Cl)nc(Nc3ccc(NC(C)=O)cc3)n2)cc1	10	11	13*	1	4	-9
Cc1cc(C)n2nc(C(=O)N/N=C/c3ccc(O)cc3)nc2n1	2	3	-2	2	1	0
O=C(N/N=C\c1c[nH]c2ccccc12)c1ccc(O)cc1	-7	7	41*	2	-1	-8
C(=C\c1ccc2ccccc2n1)/c1ccccc1	-19	84*	-20	1	4	-19
SMILES	ADAM10 inh	SKN-1 inh	NR3A LBD binder	MPTP block	MT1-MMP act inh	ADAM17 inh
Cc1ccc(NC(=O)COC(=O)C2CC3C=CC2C3)cc1S(=O)(=O)N1CCCCC1 (centres undefined)	7	7	-7	34	1	4
Cc1nc(Cl)cc(N/N=C/c2ccc(O)cc2)n1	0	21	26*	3	3	-2
COc1ccccc1/C=N/NC(=O)c1ccc2c(c1)OCO2	0	10	1	0	-2	-2
Cc1cc(C)nc(NS(=O)(=O)c2ccc(NC(=O)Nc3ccccc3F)cc2)n1	-4	22	11*	2	-4	-3
COc1ccc2[nH]cc(/C=N/NS(=O)(=O)c3ccc(C)cc3)c2c1	12	25	25*	34	-4	2
O=C(COc1ccc(Cl)cc1)Nc1ccc(NC(=O)c2ccco2)cc1	-5	11	17*	2	2	-3
O=[N+]([O-])c1ccc(-c2ccc(/C=N/O)o2)cc1	0	20	33*	2	1	-1
OCCCNc1ncnc2[nH]ncc12	-61	-9	0	-1	1	-12
Cc1cccc(N2CCc3c2nc2ccc(Br)cc2c3N)c1	-67	2	37*	12	4	-26
COc1ccc(NC(=O)Cn2nnc(C(=O)NCc3ccc(C)cc3)c2N)cc1Cl	2	1	17*	1	3	-2
Cc1cc2c(NC(=O)CCCC(=O)O)cccc2nn1	4	-15	-2	-1	1	-3
Cc1ccc(S(=O)(=O)N2CCOCC2)cc1NC(=O)c1cc2c(s1)CCC2	12	4	4	4	1	2
COc1ccc(OC)c(C(=O)c2ccc(C(=O)c3cc(OC)ccc3OC)cc2)c1	5	4	20*	1	0	3
O=C(Nc1ccc(Oc2cccnc2)cc1)C1CCN(Cc2cc(Cl)ccc2O)CC1	5	18	88*	1	6	2
Cc1ccc(OCc2ccc(C(=O)Nc3nccs3)o2)cc1C	0	56*	-4	0	2	3
Cc1sc(NC(=O)Nc2ccccc2)c(C(N)=O)c1C	-4	5	13*	0	-4	-5
COc1ccc(S(=O)(=O)N/N=C/c2ccc(OCCN3CCOCC3)c(OC)c2)cc1	-2	25	-1	3	2	-2
CC(C)c1nn2c(N)c(/C=C3\C=Nc4ccccc43)c(=O)nc2s1	-8	-18	1	6	0	-9

Source: PubChem BioAssay
